Measured values reported in ChEMBL document CHEMBL4715838, “Novel diosgenin derivatives containing 1,3,4-oxadiazole/thiadiazole moieties as potential antitumor agents: Design, synthesis and cytotoxic evaluation” (Eur J Med Chem, 2020).
Active and inactive are the calls of the source. The calls are words filed in the database; no cut-off is given here.

Tests used:
MCF7 = experiment: Cytotoxicity against human MCF7 cells assessed as reduction in cell viability measured after 48 hrs by MTT assay; format: functional, cell-based; details: MCF7, 48 h
How it was run: (§1)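 Cells in DMEM with 10% FBS, penicillin/streptomycin, 37 °C, 5% CO2. Seeded at 5×10^3 per well directly into medium holding graded concentrations of sample and incubated 48 h. MTT (5 mg/mL in PBS) added for 4 h, medium replaced with DMSO, absorbance read at 492 nm. IC50 taken as the concentration giving 50% inhibition of proliferation; three replicates, means ± SD.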

GES1 = experiment: Cytotoxicity against human GES1 cells assessed as reduction in cell viability measured after 48 hrs by MTT assay; format: cell-based; details: GES1, 48 h; how it was run: as §1
A549 [1] = experiment: Cytotoxicity against human A549 cells assessed as reduction in cell viability measured after 48 hrs by MTT assay; format: functional, cell-based; details: A549, 48 h; how it was run: as §1
HCT-116 = experiment: Cytotoxicity against human HCT-116 cells assessed as reduction in cell viability measured after 48 hrs by MTT assay; format: functional, cell-based; details: HCT-116, 48 h; how it was run: as §1
HepG2 [2] = experiment: Cytotoxicity against human HepG2 cells assessed as reduction in cell viability measured after 48 hrs by MTT assay; format: functional, cell-based; details: HepG2, 48 h; how it was run: as §1
A549 [3] = experiment: Induction of apoptosis in human A549 cells assessed as early apoptotic cells at 30 uM after 48 hrs by AnnexinV-FITC/propidium iodide staining based flow cytometry analysis (reference value: 0.5 to 2.3 %); format: functional
A549 [4] = experiment: Induction of apoptosis in human A549 cells assessed as formation of apoptotic bodies at 30 uM measured after 48 hrs by phase contrast microscopic analysis; format: functional, cell-based
How it was run: (§2)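 A549 seeded at 2×10^5 cells/well and allowed to settle 24 h. Then exposed 48 h to test compound (15 or 30 μM) or diosgenin (30 μM); controls received 0.1% DMSO. Cell shape examined by phase contrast microscopy.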

A549 [5] = experiment: Induction of apoptosis in human A549 cells assessed as increase in cleaved caspase 9 expression at 15 to 30 uM by Western blot analysis; format: functional, cell-based; details: dose 15-30 µM
How it was run: (§3)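 A549 treated with compound (0, 7.5, 15, 30 μM) or diosgenin (0, 15, 30 μM), lysed in RIPA and boiled 10 min. 30 μg protein run on 10% SDS-PAGE, blotted to nitrocellulose, blocked in 5% BSA. Primary antibodies used at 1:1000, HRP secondary at 1:5000 for 2 h, ECL detection. β-actin served as loading control.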

A549 [6] = experiment: Induction of apoptosis in human A549 cells assessed as late apoptotic cells at 30 uM after 48 hrs by AnnexinV-FITC/propidium iodide staining based flow cytometry analysis (reference value: 1 to 3.1 %); format: functional
A549 [7] = experiment: Induction of apoptosis in human A549 cells assessed as increase in cleaved PARP expression at 15 to 30 uM by Western blot analysis; format: functional, cell-based; details: dose 15-30 µM; how it was run: as §3
A549 [8] = experiment: Induction of apoptosis in human A549 cells assessed as late apoptotic cells at 15 uM after 48 hrs by AnnexinV-FITC/propidium iodide staining based flow cytometry analysis (reference value: 1 to 3.1 %); format: functional
A549 [9] = experiment: Induction of apoptosis in human A549 cells assessed as early apoptotic cells at 15 uM after 48 hrs by AnnexinV-FITC/propidium iodide staining based flow cytometry analysis (reference value: 0.5 to 2.3 %); format: functional
A549 [10] = experiment: Induction of apoptosis in human A549 cells assessed as cell rounding at 30 uM measured after 48 hrs by phase contrast microscopic analysis; format: functional, cell-based; how it was run: as §2
A549 [11] = experiment: Induction of apoptosis in human A549 cells assessed as increase in cleaved caspase 3 expression at 15 to 30 uM by Western blot analysis; format: functional, cell-based; details: dose 15-30 µM; how it was run: as §3
A549 [12] = experiment: Induction of apoptosis in human A549 cells assessed as cell shrinkage at 30 uM measured after 48 hrs by phase contrast microscopic analysis; format: functional, cell-based; how it was run: as §2
A549 [13] = experiment: Induction of apoptosis in human A549 cells assessed as membrane blebbing at 30 uM measured after 48 hrs by phase contrast microscopic analysis; format: functional, cell-based; how it was run: as §2
HepG2 [14] = experiment: Potency index, ratio of diosgenin IC50 to test compound IC50 for cytotoxicity against human HepG2 cells assessed as reduction in cell viability; format: functional

SMILES	IC50 (MCF7) [µM]	IC50 (GES1) [µM]	IC50 (A549 [1]) [µM]	IC50 (HCT-116) [µM]	IC50 (HepG2 [2]) [µM]	also measured
CO[C@@]12[C@H](COC(N)=O)C3=C(C(=O)C(C)=C(N)C3=O)N1C[C@@H]1N[C@@H]12 [MITOMYCIN]	16.7	21.1	11	11	32.6	–
C[C@H]1[C@H]2[C@H](C[C@H]3[C@@H]4CC=C5C[C@@H](O)CC[C@]5(C)[C@H]4CC[C@]23C)O[C@@H]1CC[C@@H](C)c1nnc(-c2cccnc2)s1	> 100	354	7.68	51.6	8.83	–
CC(=O)O[C@H]1CC[C@@]2(C)C(=CC[C@H]3[C@@H]4C[C@@H]5O[C@H](CC[C@@H](C)c6nnc(-c7ccccc7)o6)[C@@H](C)[C@@H]5[C@@]4(C)CC[C@@H]32)C1	> 100	82.3	84.5	> 100	63.2	–
C[C@@H]1CC[C@@]2(OC1)O[C@H]1C[C@H]3[C@@H]4CC=C5C[C@@H](O)CC[C@]5(C)[C@H]4CC[C@]3(C)[C@H]1[C@@H]2C [DISOGENIN]	23.9	101	26.4	49.1	33.9	Activity (A549 [3]): 2.5%; Activity (A549 [4]): inactive; Activity (A549 [5]): inactive; Activity (A549 [6]): 2%; Activity (A549 [7]): inactive; Activity (A549 [8]): 3.1%; Activity (A549 [9]): 2.3%; Activity (A549 [10]): inactive; Activity (A549 [11]): inactive; Activity (A549 [12]): inactive; Activity (A549 [13]): inactive
C[C@H]1[C@H]2[C@H](C[C@H]3[C@@H]4CC=C5C[C@@H](O)CC[C@]5(C)[C@H]4CC[C@]23C)O[C@@H]1CC[C@H](C)c1nnc(-c2cccc3ccccc23)s1	63.8	201	18.3	46.6	32.9	Ratio IC50 (HepG2 [14]): 1.02
COc1ccc(-c2nnc([C@H](C)CC[C@H]3O[C@H]4C[C@H]5[C@@H]6CC=C7C[C@@H](O)CC[C@]7(C)[C@H]6CC[C@]5(C)[C@H]4[C@@H]3C)s2)cc1	> 100	209	16.4	> 100	23.1	–
CC(=O)O[C@H]1CC[C@@]2(C)C(=CC[C@H]3[C@@H]4C[C@@H]5O[C@H](CC[C@@H](C)c6nnc(C)s6)[C@@H](C)[C@@H]5[C@@]4(C)CC[C@@H]32)C1	47.7	75.8	40.3	> 100	34.2	–
COc1ccc(-c2nnc([C@H](C)CC[C@H]3O[C@H]4C[C@H]5[C@@H]6CC=C7C[C@@H](OC(C)=O)CC[C@]7(C)[C@H]6CC[C@]5(C)[C@H]4[C@@H]3C)o2)cc1	–	151	–	–	–	–
C[C@H]1[C@H]2[C@H](C[C@H]3[C@@H]4CC=C5C[C@@H](O)CC[C@]5(C)[C@H]4CC[C@]23C)O[C@@H]1CC[C@@H](C)c1nnc(-c2cccnc2)o1	> 100	199	98.1	> 100	> 100	–
COc1ccc(-c2nnc([C@H](C)CC[C@H]3O[C@H]4C[C@H]5[C@@H]6CC=C7C[C@@H](O)CC[C@]7(C)[C@H]6CC[C@]5(C)[C@H]4[C@@H]3C)o2)cc1	–	–	–	> 100	–	–
C[C@H]1[C@H]2[C@H](C[C@H]3[C@@H]4CC=C5C[C@@H](O)CC[C@]5(C)[C@H]4CC[C@]23C)O[C@@H]1CC[C@@H](C)c1nnc(-c2ccccc2)o1	53	120	64.2	> 100	39.5	–
Cc1nnc([C@H](C)CC[C@H]2O[C@H]3C[C@H]4[C@@H]5CC=C6C[C@@H](O)CC[C@]6(C)[C@H]5CC[C@]4(C)[C@H]3[C@@H]2C)s1	33.8	107	36.7	48.9	33.2	–
CC(=O)O[C@H]1CC[C@@]2(C)C(=CC[C@H]3[C@@H]4C[C@@H]5O[C@H](CC[C@@H](C)c6nnc(C)o6)[C@@H](C)[C@@H]5[C@@]4(C)CC[C@@H]32)C1	44.8	98.2	34.4	78.8	57.6	–
CC(=O)O[C@H]1CC[C@@]2(C)C(=CC[C@H]3[C@@H]4C[C@@H]5O[C@H](CC[C@@H](C)c6nnc(-c7cccnc7)o6)[C@@H](C)[C@@H]5[C@@]4(C)CC[C@@H]32)C1	> 100	62.4	33.5	72.5	82.6	–
C[C@H]1[C@H]2[C@H](C[C@H]3[C@@H]4CC=C5C[C@@H](O)CC[C@]5(C)[C@H]4CC[C@]23C)O[C@@H]1CC[C@H](C)c1nnc(-c2cccc3ccccc23)o1	69.7	298	31.3	> 100	29.2	–
CC(=O)O[C@H]1CC[C@@]2(C)C(=CC[C@H]3[C@@H]4C[C@@H]5O[C@H](CC[C@H](C)c6nnc(-c7cccc8ccccc78)o6)[C@@H](C)[C@@H]5[C@@]4(C)CC[C@@H]32)C1	–	70.1	–	–	–	–
C[C@H]1[C@H]2[C@H](C[C@H]3[C@@H]4CC=C5C[C@@H](O)CC[C@]5(C)[C@H]4CC[C@]23C)O[C@@H]1CC[C@@H](C)c1nnc(-c2ccccc2)s1	27.4	527	15	48.9	32.1	Ratio IC50 (HepG2 [14]): 1.05
CC(=O)O[C@H]1CC[C@@]2(C)C(=CC[C@H]3[C@@H]4C[C@@H]5O[C@H](CC[C@H](C)c6nnc(-c7cccc8ccccc78)s6)[C@@H](C)[C@@H]5[C@@]4(C)CC[C@@H]32)C1	–	–	> 100	> 100	–	–
Cc1nnc([C@H](C)CC[C@H]2O[C@H]3C[C@H]4[C@@H]5CC=C6C[C@@H](O)CC[C@]6(C)[C@H]5CC[C@]4(C)[C@H]3[C@@H]2C)o1	20.4	72.8	30.4	51.6	34.2	–
